# From PubChem BioAssay
# An excerpt weighted towards active compounds, which were near 1.3% of everything screened.
# FN deposition inh = inhibitors of fibronectin matrix deposition, primary screen, AH1F cells, Alexa488-fibronectin fluorescence, plate reader | AH1F fibroblasts, overnight | inhibition, % at 12.6 µM | actives 0.086% (n = 350,000);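 active means mean inhibition across replicates of 30% or more, regardless of how many single replicates reach that level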;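 further: positive control wells lacked labelled fibronectin entirely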
#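 test system = AH1F fibroblasts assembling fluorescent fibronectin matrix | quantity = 10000 AH1F cells per well | buffer or medium = DMEM plus 2% serum, read in PBS | doses = single dose, pinned | incubation = 1 h cell attachment, overnight exposure to compound and label | detection = fluorescence at 485 nm excitation, 525 nm emission | read-out basis = inhibition from reduced deposited-fibronectin fluorescence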
# MLL AF4-AF9 inh = inhibitors of AF4 peptide binding to AF9, primary screen, biochemical, AlphaScreen, biotin-AF4 peptide, FLAG-AF9, single point; Protein AF-9 (Homo sapiens), P42568; inhibition, % at 10 µM; actives 0.47% (n = 350,000);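 active means every replicate reaching a set inhibition limit, whatever the replicate mean, cut at about 25% in these data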;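 further: 0% = plate neutral control median and 100% = total signal loss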
# SIRT5 block = SIRT5 desuccinylase inhibitors, primary screen, biochemical, fluorescence imaging, single point, set 5; NAD-dependent protein deacylase sirtuin-5, mitochondrial (Homo sapiens), Q9NXA8; Purified SirT5, succinyl-peptide AMC, trypsin-coupled fluorescence; inhibition, % at 15 µM; actives 1.1% (n = 330,000); in the data active means inhibition above about 15%
# Target sequence (Q9NXA8 whole entry, looked up): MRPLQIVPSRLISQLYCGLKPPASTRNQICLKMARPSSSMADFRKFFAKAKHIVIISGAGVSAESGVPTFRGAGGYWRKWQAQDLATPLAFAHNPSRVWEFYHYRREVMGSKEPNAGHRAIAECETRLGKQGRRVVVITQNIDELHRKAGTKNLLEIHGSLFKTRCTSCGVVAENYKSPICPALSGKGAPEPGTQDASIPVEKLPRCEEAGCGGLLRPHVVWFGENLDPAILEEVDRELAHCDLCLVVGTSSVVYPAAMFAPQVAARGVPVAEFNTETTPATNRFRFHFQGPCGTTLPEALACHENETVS
# PDI inh = inhibitors of human PDI, primary screen, biochemical, turbidity, single point, plate reader; Protein disulfide-isomerase (Homo sapiens), P07237; PDI insulin aggregation turbidity, A650, 90 min; inhibition, % at 10 µM; actives 0.052% (n = 350,000); AID 588391, 2011;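 active means mean inhibition across replicates of 30% or more, whatever share of single replicates reach that level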
# ERp5 inh = inhibitors of ERp5-driven insulin aggregation, primary screen, biochemical, turbidity, absorbance 650 nm, single point. Protein disulfide-isomerase A6 (Homo sapiens), Q15084. 90 min. inhibition, % at 9.99 µM. actives 0.05% (n = 350,000);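 active means mean replicate inhibition above about 25%, with every replicate also reaching it, limit read from the data, passing the limit was not always enough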
# Active calls of the source: *; ? = inconclusive; · = not tested or not shown; ! = not active in a repeat.
SMILES,FN deposition inh,MLL AF4-AF9 inh,SIRT5 block,PDI inh,ERp5 inh
O=C(NCC[C@H]1CC[C@@H](NS(=O)(=O)c2ccc(F)cc2)[C@H](CO)O1)Nc1ccc(Cl)cc1,4,6,-1,·,3
COC(=O)CC(CP(=O)(O)CN(C)C=O)C(=O)OC (stereo unspecified),1,·,-7,-3,0
CN(C(=O)CC1C(=O)NCCN1Cc1ccccc1F)C1CCOCC1 (stereo unspecified),-9,1,-6,6,-3
Clc1ccc(C2=NCCN2)cc1,-6,-7,112*,-2,-1
Cc1cccc(C)c1NC(=O)CS(=O)CC(=O)NCCCc1ccccc1 (stereo unspecified),·,·,·,0,2
CC(C)N(Cc1cnn(C)c1)C(=O)c1ccc(OC2CCN(Cc3ccccn3)CC2)cc1,2,2,17*,-1,-2
CC(C)(C)c1cc2nc(NCc3cccc(Cl)c3)ccn2n1,-2,-1,-3,12,6
COc1ccc(S(=O)(=O)N(C)C[C@H]2OCCCC[C@H](C)Oc3ccc(NC(=O)Nc4ccc(F)cc4)cc3C(=O)N([C@H](C)CO)C[C@@H]2C)cc1,-17,-1,17*,·,1
[N-]=C=C1C(=S)NC(=O)[C@H]([n+]2ccccc2)[C@H]1c1ccc(Cl)cc1,-8,-7,34*,11,3
Cn1c(=O)c2c([nH]c(=O)n2C)n(C)c1=O,6,·,·,-2,·
COc1ccccc1NC(=O)N1CCN(c2ccccc2F)CC1,-5,·,·,0,·
Cc1cc(C)n2nc(C(=O)Nc3ccc(S(=O)(=O)N4CCCC4)cc3)nc2n1,10,3,-4,2,0
COc1ccc(CNc2ccc(Br)cc2)cc1,1,-1,-3,21,-3
COc1cc(Nc2ncc3c(n2)CCN(C(=O)Nc2ccc(C(C)C)cc2)C3)cc(OC)c1OC,9,6,18*,0,4
Cc1cnc(C(=O)OCC(=O)Nc2cccc(S(=O)(=O)N3CCCCC3)c2)cn1,2,3,28*,-17,-7
COc1ccc(-c2ccc3c(c2)[C@@H]2[C@@H](CCN2Cc2ccccc2F)[C@H](CO)N3)cc1,-1,26*,3,·,-3
COC(=O)C1=C(C)Nc2c(c(=O)n(C)c(=O)n2C)C1c1cccc(O)c1 (stereo unspecified),-2,6,20*,0,5
C[C@@H]1CN([C@H](C)CO)S(=O)(=O)c2ccc(C#Cc3ccccc3F)cc2O[C@@H]1CN(C)C(=O)Cc1ccccc1,20,-5,20*!,5,-1
CCOc1cc(CNc2ncnc3nc[nH]c23)ccc1OC,-3,1,0,-3,1
C[C@H](CO)N1C[C@H](C)[C@@H](CN(C)Cc2ccc(Oc3ccccc3)cc2)Oc2ccc(NC(=O)CCCN(C)C)cc2CC1=O,·,?,-1,·,0
CCOc1ccc(/C=C2/SC(=S)N(C(C(=O)O)c3ccccc3)C2=O)cc1OCC (stereo unspecified),·,-4,10,15,-8
CC1=C(C(=O)N(C(C)C)C(C)C)CC(CC(=O)NC2CCCC2)C(=O)N1CCCN1CCCC1=O (stereo unspecified),3,-4,-5,·,7
COc1ccc(S(=O)(=O)Nc2ccc3c(c2)CC(=O)N([C@H](C)CO)C[C@@H](C)[C@@H](CN(C)Cc2ccc(C(F)(F)F)cc2)O3)cc1,-13,0,22*,·,8
COc1ccc(N(CCCN2C(=O)c3cccc4cccc(c34)C2=O)C(=O)c2cccnc2)cc1,6,6,1,-2,-1
COc1ccc(NC(=O)Cn2nnc(C(=O)Nc3ccc(F)c(Cl)c3)c2N)cc1,3,1,15*,-5,1
SMILES,FN deposition inh,MLL AF4-AF9 inh,SIRT5 block,PDI inh,ERp5 inh
COc1cc(OC)c2c(-c3ccccc3)cc(=O)oc2c1C(CCN1CCCCC1)c1ccc(N(C)C)cc1 (stereo unspecified),·,·,·,3,·
Cc1ccc(C)c(NC(=O)COC(=O)CC2CC3CCC2C3)c1 (stereo unspecified),-10,-1,-2,-2,0
C#CCOCCOCCOCCNc1nc(N2CCN(C(=O)[C@H](CCCCN)n3cc(CCCC)nn3)CC2)nc(N2CCN(C(=O)[C@H](Cc3ccc(O)cc3)n3cc(CCO)nn3)CC2)n1,·,·,·,129*,·
CC(=O)Nc1cccc(-c2ccnc3c2CC(C(=O)NCc2ccc(N(C)C)cc2)O3)c1 (stereo unspecified),·,31*,2,11,3
Cc1noc(C)c1NC(=O)N[C@H]1CC[C@H](CCNC(=O)C2CC2)O[C@H]1CO,-12,-2,18*,·,-2
Cc1c(C(=O)O)nn(-c2ccccc2)c(=O)c1C#N,-2,-2,-3,·,2
CCOC(=O)c1c2c(n(Cc3ccccc3)c1C)C(=O)C(=O)c1ccccc1-2,30*,5,-2,13,-4
CCc1csc(N2[C@@H](C#N)[C@@H](c3ccc(-c4ccc(F)cc4)cc3)[C@@H]2CO)n1,9,3,7,·,12
COc1ccc(Nc2nc3ccc(OC)cc3s2)cc1,·,8,16*,-1,-3
CCCN(C)C[C@H]1Oc2ncc(-c3ccccc3F)cc2C(=O)N([C@H](C)CO)C[C@H]1C,·,-2,-1,·,4
COc1ccc(S(=O)(=O)Nc2ccc3c(c2)C(=O)N([C@@H](C)CO)C[C@@H](C)[C@@H](CN(C)Cc2ccncc2)OCCCC[C@@H](C)O3)cc1,·,2,1,·,1
O=C(c1ccc([N+](=O)[O-])cc1)N1CCc2ccccc21,-2,47*,1,-3,-1
CC(=O)NC(CC(=O)N1CCN(C(C)=O)CC1)c1ccccc1 (stereo unspecified),-2,-2,25*,-1,2
COC(=O)c1ccc(C(=O)N2CCCC(Nc3ccc(C(C)C)cc3)C2)cc1 (stereo unspecified),-13,2,0,6,-2
CC1CCC(C(C)C)C(OC(=O)Cn2c(-c3ccccc3)[n+](C)c3ccccc32)C1 (stereo unspecified),2,9,19*!,17,4
CNc1nc(NCCOc2ccccc2Cl)c2sccc2n1,5,6,2,-4,3
CC(=Nc1ccc(Br)cc1)c1sc2ccccc2c1O,-1,0,0,1,-1
CN1C(=O)c2cc(NS(=O)(=O)c3ccc(Cl)cc3)ccc2OC[C@H]2O[C@@H](CC(=O)N3CCc4ccccc4C3)CC[C@@H]21,·,1,16*,·,4
